Source: PMC4569539 (Bioorganic & medicinal chemistry letters, 2015)
Like-named read-outs stand apart in the source and are kept apart here.

How the values were obtained:
[1] = stated as known for 1 and related congeners, no reference given; cited from earlier work
[2] = assay type: in vivo; conditions: plasma concentration after ip versus oral administration
acetylated α-tubulin = experiment: Acetylated α-tubulin in brain homogenates after repeated dosing; assay type: in vivo; conditions: normal mice, 1 day after two 5 mg/kg doses (ip)
[3] = Brain and plasma pharmacokinetics after ip administration of 5 mg/kg; assay type: in vivo; conditions: mice, after ip injection of 5 mg/kg of 4
Procedure, shortened: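 Mice received the test compound at 5 mg/kg ip. Brain and plasma levels were followed over time to give elimination rates from each compartment. In a repeat-dose arm, tissues were sampled 4 h after a single 5 mg/kg ip dose or 4 h after the second of two doses given 4 h apart. Brain-to-plasma concentration ratios were calculated for each regimen.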

[4] = cited from earlier work

distribution of metabolites in brain and plasma samples [3]	Compound	brain penetration [4]	differential between brain and plasma half-life [4]	also measured
	CNCCCOc1cc(F)c(-c2c(Cl)nc3ncnn3c2N[C@@H](C)C(F)(F)F)c(F)c1 [compound 1, cevipabulin]			oral bioavailability [1]: orally bioavailable
	C[C@H](Nc1c(-c2c(F)cc(OCCCO)cc2F)c(Cl)nc2ncnn12)C(F)(F)F [compound 4, (S)-3-(4-(5-Chloro-7-((1,1,1-trifluoropropan-2-yl)amino)-[1,2,4]triazolo[1,5-a]pyrimidin-6-yl)-3,5-difluorophenoxy)-propan-1-ol]			oral bioavailability [2]: orally bioavailable; acetylated α-tubulin (marker of stable MTs) in brain homogenates (acetylated α-tubulin): significant elevation
detected predominantly in plasma	C[C@H](Nc1c(-c2c(F)cc(OCCC(=O)O)cc2F)c(Cl)nc2ncnn12)C(F)(F)F [compound 5]			
detected predominantly in plasma	C[C@H](Nc1c(-c2c(F)cc(O)cc2F)c(Cl)nc2ncnn12)C(F)(F)F [compound 6]			
	C/C(=C\c1csc(C)n1)[C@@H]1C[C@@H]2O[C@]2(C)CCC[C@H](C)[C@H](O)[C@@H](C)C(=O)C(C)(C)[C@@H](O)CC(=O)O1 [epothilone B]	brain penetrant	large differential	
	C/C1=C/C[C@@H](/C(C)=C/c2csc(C)n2)OC(=O)C[C@H](O)C(C)(C)C(=O)[C@H](C)[C@@H](O)[C@@H](C)CCC1 [epothilone D]	brain penetrant	large differential	
